Converted amounts (≈) assume the structure as drawn.
Key:
Type in all cases: functional
[1] = system: Enterococcus faecalis; assay: Antibacterial activity against linezolid-resistant Enterococcus faecalis by broth liquid microdilution method
Method in brief: (§1)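 Isolates were identified on an automated MicroScan WalkAway 96 system. Susceptibility was tested by broth microdilution following CLSI guidelines. MIC was taken as the lowest concentration giving complete inhibition of bacterial growth. S. aureus ATCC 29213 served as the control strain.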

[2] = system: Enterococcus faecium; assay: Antibacterial activity against vancomycin-resistant Enterococcus faecium by broth liquid microdilution method; method in brief: as §1
[3] = system: Staphylococcus aureus; assay: Antibacterial activity against methicillin-sensitive Staphylococcus aureus by broth liquid microdilution method; method in brief: as §1
[4] = system: Staphylococcus aureus; assay: Antibacterial activity against Staphylococcus aureus ATCC 29213 by broth liquid microdilution method; method in brief: as §1
[5] = system: Staphylococcus aureus; assay: Antibacterial activity against methicillin-resistant Staphylococcus aureus by broth liquid microdilution method; method in brief: as §1

CC(=O)NC[C@H]1CN(c2ccc(-c3ccc(/C=N/N4CCN(C(=O)OC(C)(C)C)CC4)cc3)c(F)c2)C(=O)O1
MIC [1]: > 2 µg/mL
MIC [2]: > 2 µg/mL
MIC [3]: > 2 µg/mL
MIC [4]: > 2 µg/mL

CC(=O)NC[C@H]1CN(c2ccc(-c3ccc(/C=N/N4CCN(C(=O)c5ccc(Br)cc5)CC4)cc3)c(F)c2)C(=O)O1
MIC [1]: 0.125 µg/mL (≈ 0.201 µM)
MIC [2]: 0.125 µg/mL (≈ 0.201 µM)
MIC [5]: 0.125 µg/mL (≈ 0.201 µM)
MIC [3]: 0.125 µg/mL (≈ 0.201 µM)
MIC [4]: 0.125 µg/mL (≈ 0.201 µM)

C=CCN1CCN(/N=C/c2ccc(-c3ccc(N4C[C@H](CNC(C)=O)OC4=O)cc3F)cc2)CC1
MIC [1]: 0.125 µg/mL (≈ 0.261 µM)
MIC [2]: 0.125 µg/mL (≈ 0.261 µM)
MIC [5]: 0.125 µg/mL (≈ 0.261 µM)
MIC [3]: 0.125 µg/mL (≈ 0.261 µM)
MIC [4]: 0.5 µg/mL (≈ 1.04 µM)

COc1ccc(C(=O)N2CCN(/N=C/c3ccc(-c4ccc(N5C[C@H](CNC(C)=O)OC5=O)cc4F)cc3)CC2)cc1
MIC [1]: 0.125 µg/mL (≈ 0.218 µM)
MIC [2]: 0.125 µg/mL (≈ 0.218 µM)
MIC [5]: 0.125 µg/mL (≈ 0.218 µM)
MIC [3]: 0.125 µg/mL (≈ 0.218 µM)
MIC [4]: 0.125 µg/mL (≈ 0.218 µM)

COC(=O)N1CCN(/N=C/c2ccc(-c3ccc(N4C[C@H](CNC(C)=O)OC4=O)cc3F)cc2)CC1
MIC [1]: 0.125 µg/mL (≈ 0.251 µM)
MIC [2]: 0.125 µg/mL (≈ 0.251 µM)
MIC [5]: 0.125 µg/mL (≈ 0.251 µM)
MIC [3]: 0.125 µg/mL (≈ 0.251 µM)
MIC [4]: 0.125 µg/mL (≈ 0.251 µM)

CC(=O)NC[C@H]1CN(c2ccc(-c3ccc(/C=N/N4CCN(C(=O)C(F)(F)F)CC4)cc3)c(F)c2)C(=O)O1
MIC [1]: 0.125 µg/mL (≈ 0.233 µM)
MIC [2]: 0.125 µg/mL (≈ 0.233 µM)
MIC [5]: 0.125 µg/mL (≈ 0.233 µM)
MIC [3]: 0.125 µg/mL (≈ 0.233 µM)
MIC [4]: 0.125 µg/mL (≈ 0.233 µM)

CC(=O)NC[C@H]1CN(c2ccc(-c3ccc(/C=N/N4CCN(S(C)(=O)=O)CC4)cc3)c(F)c2)C(=O)O1
MIC [1]: 0.5 µg/mL (≈ 0.966 µM)
MIC [2]: 2 µg/mL (≈ 3.86 µM)
MIC [5]: 0.5 µg/mL (≈ 0.966 µM)
MIC [3]: 1 µg/mL (≈ 1.93 µM)
MIC [4]: 1 µg/mL (≈ 1.93 µM)

COc1cccc(C(=O)N2CCN(/N=C/c3ccc(-c4ccc(N5C[C@H](CNC(C)=O)OC5=O)cc4F)cc3)CC2)c1
MIC [1]: 1 µg/mL (≈ 1.74 µM)
MIC [2]: 1 µg/mL (≈ 1.74 µM)
MIC [5]: 0.25 µg/mL (≈ 0.436 µM)
MIC [3]: 0.25 µg/mL (≈ 0.436 µM)
MIC [4]: 0.25 µg/mL (≈ 0.436 µM)

CC(=O)NC[C@H]1CN(c2ccc(-c3ccc(/C=N/N4CCN(C(=O)c5ccc(Cl)cc5)CC4)cc3)c(F)c2)C(=O)O1
MIC [1]: 0.25 µg/mL (≈ 0.432 µM)
MIC [2]: 0.25 µg/mL (≈ 0.432 µM)
MIC [5]: 0.0675 µg/mL (≈ 0.117 µM)
MIC [3]: 0.0675 µg/mL (≈ 0.117 µM)
MIC [4]: 0.0675 µg/mL (≈ 0.117 µM)

C#CCN1CCN(/N=C/c2ccc(-c3ccc(N4C[C@H](CNC(C)=O)OC4=O)cc3F)cc2)CC1
MIC [1]: 0.125 µg/mL (≈ 0.262 µM)
MIC [2]: 0.125 µg/mL (≈ 0.262 µM)
MIC [5]: 0.125 µg/mL (≈ 0.262 µM)
MIC [3]: 0.125 µg/mL (≈ 0.262 µM)
MIC [4]: 0.125 µg/mL (≈ 0.262 µM)

CC(=O)NC[C@H]1CN(c2ccc(-c3ccc(/C=N/N4CCN(C(=O)c5cnccn5)CC4)cc3)c(F)c2)C(=O)O1
MIC [1]: 0.125 µg/mL (≈ 0.229 µM)
MIC [2]: 0.125 µg/mL (≈ 0.229 µM)
MIC [5]: 0.125 µg/mL (≈ 0.229 µM)
MIC [3]: 0.125 µg/mL (≈ 0.229 µM)
MIC [4]: 0.125 µg/mL (≈ 0.229 µM)

CC(=O)NC[C@H]1CN(c2ccc(-c3ccc(/C=N/N4CCN(C(=O)N(C)C)CC4)cc3)c(F)c2)C(=O)O1
MIC [1]: 0.25 µg/mL (≈ 0.49 µM)
MIC [2]: 0.25 µg/mL (≈ 0.49 µM)
MIC [5]: 0.0675 µg/mL (≈ 0.132 µM)
MIC [3]: 0.0675 µg/mL (≈ 0.132 µM)
MIC [4]: 0.0675 µg/mL (≈ 0.132 µM)

CC(=O)NC[C@H]1CN(c2ccc(-c3ccc(/C=N/N4CCN(C(=O)c5ccc(C(F)(F)F)cc5)CC4)cc3)c(F)c2)C(=O)O1
MIC [1]: 0.125 µg/mL (≈ 0.204 µM)
MIC [2]: 0.125 µg/mL (≈ 0.204 µM)
MIC [5]: 0.125 µg/mL (≈ 0.204 µM)
MIC [3]: 0.125 µg/mL (≈ 0.204 µM)
MIC [4]: 0.125 µg/mL (≈ 0.204 µM)

CC(=O)NC[C@H]1CN(c2ccc(-c3ccc(/C=N/N4CCN(Cc5ccccc5)CC4)cc3)c(F)c2)C(=O)O1
MIC [1]: 0.125 µg/mL (≈ 0.236 µM)
MIC [2]: 0.125 µg/mL (≈ 0.236 µM)
MIC [5]: 0.125 µg/mL (≈ 0.236 µM)
MIC [3]: 0.125 µg/mL (≈ 0.236 µM)
MIC [4]: 0.125 µg/mL (≈ 0.236 µM)

CCC(=O)N1CCN(/N=C/c2ccc(-c3ccc(N4C[C@H](CNC(C)=O)OC4=O)cc3F)cc2)CC1
MIC [1]: 0.125 µg/mL (≈ 0.252 µM)
MIC [2]: 0.125 µg/mL (≈ 0.252 µM)
MIC [5]: 0.125 µg/mL (≈ 0.252 µM)
MIC [3]: 0.125 µg/mL (≈ 0.252 µM)
MIC [4]: 0.125 µg/mL (≈ 0.252 µM)

COc1ccccc1C(=O)N1CCN(/N=C/c2ccc(-c3ccc(N4C[C@H](CNC(C)=O)OC4=O)cc3F)cc2)CC1
MIC [1]: 0.125 µg/mL (≈ 0.218 µM)
MIC [2]: 0.125 µg/mL (≈ 0.218 µM)
MIC [5]: 0.125 µg/mL (≈ 0.218 µM)
MIC [3]: 0.0675 µg/mL (≈ 0.118 µM)
MIC [4]: 0.5 µg/mL (≈ 0.872 µM)

CC(=O)NC[C@H]1CN(c2ccc(-c3ccc(/C=N/N4CCN(C(=O)CN)CC4)cc3)c(F)c2)C(=O)O1
MIC [1]: 0.5 µg/mL (≈ 1.01 µM)
MIC [2]: 0.5 µg/mL (≈ 1.01 µM)
MIC [5]: 0.25 µg/mL (≈ 0.503 µM)
MIC [3]: 0.25 µg/mL (≈ 0.503 µM)
MIC [4]: 0.125 µg/mL (≈ 0.252 µM)

From ChEMBL document CHEMBL4265926, “Synthesis and antibacterial activity evaluation of novel biaryloxazolidinone analogues containing a hydrazone moiety as promising antibacterial agents” (Eur J Med Chem, 2018)
